Measured values from ChEMBL document CHEMBL3046000, “Design and synthesis of 1-(benzothiazol-5-yl)-1H-1,2,4-triazol-5-ones as protoporphyrinogen oxidase inhibitors” (Bioorg Med Chem, 2013).

How the values were obtained:
[1] = Phytotoxicity against 4-leaf stage Triticum aestivum (wheat) plants assessed as plant growth inhibition at 150 g ai/ha applied through spraying measured 30 days after compound treatment under greenhouse conditions; assay type: organism-based; conditions: in vivo, read-out: GI
[2] = Phytotoxicity against four-leaf stage Brassica napus (oilseed rape) plants assessed as plant growth inhibition at 150 g ai/ha applied through spraying measured 30 days after compound treatment under greenhouse conditions; assay type: organism-based; conditions: in vivo, read-out: GI
[3] = Phytotoxicity against four-leaf stage Zea mays cv. Anjou (maize) plants assessed as plant growth inhibition at 150 g ai/ha applied through spraying measured 30 days after compound treatment under greenhouse conditions; assay type: organism-based; conditions: in vivo, read-out: GI
[4] = Phytotoxicity against four-leaf stage Gossypium hirsutum (cotton) plants assessed as plant growth inhibition at 150 g ai/ha applied through spraying measured 30 days after compound treatment under greenhouse conditions; assay type: organism-based; conditions: in vivo, read-out: GI
[5] = Phytotoxicity against 4-leaf stage Glycine max (soybean) plants assessed as plant growth inhibition at 150 g ai/ha applied through spraying measured 30 days after compound treatment under greenhouse conditions; assay type: organism-based; conditions: in vivo, read-out: GI
[6] = Phytotoxicity against four-leaf stage Oryza sativa (rice) plants assessed as plant growth inhibition at 150 g ai/ha applied through spraying measured 30 days after compound treatment under greenhouse conditions; assay type: organism-based; conditions: in vivo, read-out: GI
[7] = Phytotoxicity against 4-leaf stage Glycine max (soybean) plants assessed as plant growth inhibition at 75 g ai/ha applied through spraying measured 30 days after compound treatment under greenhouse conditions; assay type: organism-based; conditions: in vivo, read-out: GI
[8] = tested on: Chenopodium album; test: Post-emergence herbicidal activity against Chenopodium album seedlings assessed as plant growth inhibition at 75 g ai/ha measured 15 days after compound treatment under greenhouse conditions; assay type: functional; conditions: 360 h, read-out: GI
[9] = tested on: Chenopodium album; test: Post-emergence herbicidal activity against Chenopodium album seedlings assessed as plant growth inhibition at 37.5 g ai/ha measured 15 days after compound treatment under greenhouse conditions; assay type: functional; conditions: 360 h, read-out: GI
[10] = tested on: Capsella bursa-pastoris; test: Post-emergence herbicidal activity against Capsella bursa-pastoris assessed as plant growth inhibition at 75 g ai/ha; assay type: functional; conditions: read-out: GI
Method in brief: (§1)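 Compounds formulated as 100 g/L emulsifiable concentrates in DMF with Tween-80 as emulsifier, then diluted with water. Sprayed post-emergence onto pot-grown plants in a greenhouse, with broadleaf weeds at the 2-leaf stage and grasses at the 1-leaf stage. Clay soil with 1.6% organic matter and CEC 12.1 […]; relative humidity about 50%. Rate (g ai/ha) = active ingredient ÷ pot surface area. Untreated and DMF + Tween-80 solvent controls.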

[11] = tested on: Symphyotrichum subulatum; test: Post-emergence herbicidal activity against Symphyotrichum subulatum assessed as plant growth inhibition at 75 g ai/ha; assay type: functional; conditions: read-out: GI; method in brief: as §1
[12] = tested on: Boehmeria nivea; test: Post-emergence herbicidal activity against Boehmeria nivea assessed as plant growth inhibition at 75 g ai/ha; assay type: functional; conditions: read-out: GI; method in brief: as §1
[13] = tested on: Amaranthus spinosus; test: Post-emergence herbicidal activity against Amaranthus spinosus assessed as plant growth inhibition at 75 g ai/ha; assay type: functional; conditions: read-out: GI; method in brief: as §1
[14] = tested on: Eleusine indica; test: Post-emergence herbicidal activity against Eleusine indica assessed as plant growth inhibition at 75 g ai/ha; assay type: functional; conditions: read-out: GI; method in brief: as §1
[15] = tested on: Cerastium arvense; test: Post-emergence herbicidal activity against Cerastium arvense assessed as plant growth inhibition at 75 g ai/ha; assay type: functional; conditions: read-out: GI; method in brief: as §1
[16] = tested on: Veronica polita; test: Post-emergence herbicidal activity against Veronica polita assessed as plant growth inhibition at 75 g ai/ha; assay type: functional; conditions: read-out: GI; method in brief: as §1
[17] = tested on: Senna tora; test: Post-emergence herbicidal activity against Senna tora assessed as plant growth inhibition at 75 g ai/ha; assay type: functional; conditions: read-out: GI; method in brief: as §1
[18] = tested on: Alkekengi officinarum; test: Post-emergence herbicidal activity against Physalis alkekengi assessed as plant growth inhibition at 75 g ai/ha; assay type: functional; conditions: read-out: GI; method in brief: as §1
[19] = tested on: Phytolacca acinosa; test: Post-emergence herbicidal activity against Raddix phytolaccae assessed as plant growth inhibition at 75 g ai/ha; assay type: functional; conditions: read-out: GI; method in brief: as §1
[20] = tested on: Ammannia baccifera; test: Post-emergence herbicidal activity against Ammannia baccifera assessed as plant growth inhibition at 75 g ai/ha; assay type: functional; conditions: read-out: GI; method in brief: as §1
[21] = tested on: Ludwigia prostrata; test: Post-emergence herbicidal activity against Ludwigia prostrata assessed as plant growth inhibition at 75 g ai/ha; assay type: functional; conditions: read-out: GI; method in brief: as §1
[22] = tested on: Commelina communis; test: Post-emergence herbicidal activity against Commelina communis (Asiatic dayflower) assessed as plant growth inhibition at 75 g ai/ha; assay type: functional; conditions: read-out: GI; method in brief: as §1
[23] = tested on: Myosoton aquaticum; test: Post-emergence herbicidal activity against Myosoton aquaticum assessed as plant growth inhibition at 75 g ai/ha; assay type: functional; conditions: read-out: GI; method in brief: as §1
[24] = tested on: Sonchus asper; test: Post-emergence herbicidal activity against Sonchus asper assessed as plant growth inhibition at 75 g ai/ha; assay type: functional; conditions: read-out: GI; method in brief: as §1
[25] = tested on: Polygonum humifusum; test: Post-emergence herbicidal activity against Polygonum humifusum assessed as plant growth inhibition at 75 g ai/ha; assay type: functional; conditions: read-out: GI; method in brief: as §1
[26] = tested on: Solanum nigrum; test: Post-emergence herbicidal activity against Solanum nigrum (black nightshade) assessed as plant growth inhibition at 75 g ai/ha; assay type: functional; conditions: read-out: GI; method in brief: as §1
[27] = tested on: Chenopodium album; test: Post-emergence herbicidal activity against Chenopodium album seedlings assessed as plant growth inhibition at 150 g ai/ha measured 15 days after compound treatment under greenhouse conditions; assay type: functional; conditions: 360 h, read-out: GI
[28] = tested on: Amaranthus retroflexus; test: Post emergence herbicidal activity against Amaranthus retroflexus seedlings assessed as plant growth inhibition at 75 g ai/ha measured 15 days after compound treatment under greenhouse conditions; assay type: functional; conditions: 360 h, read-out: GI
[29] = tested on: Amaranthus retroflexus; test: Post emergence herbicidal activity against Amaranthus retroflexus seedlings assessed as plant growth inhibition at 37.5 g ai/ha measured 15 days after compound treatment under greenhouse conditions; assay type: functional; conditions: 360 h, read-out: GI
[30] = tested on: Amaranthus retroflexus; test: Post emergence herbicidal activity against Amaranthus retroflexus seedlings assessed as plant growth inhibition at 150 g ai/ha measured 15 days after compound treatment under greenhouse conditions; assay type: functional; conditions: 360 h, read-out: GI
[31] = tested on: Brassica juncea; test: Post-emergence herbicidal activity against Brassica juncea seedlings assessed as plant growth inhibition at 75 g ai/ha measured 15 days after compound treatment under greenhouse conditions; assay type: functional; conditions: 360 h, read-out: GI
[32] = tested on: Brassica juncea; test: Post-emergence herbicidal activity against Brassica juncea seedlings assessed as plant growth inhibition at 37.5 g ai/ha measured 15 days after compound treatment under greenhouse conditions; assay type: functional; conditions: 360 h, read-out: GI
[33] = tested on: Brassica juncea; test: Post-emergence herbicidal activity against Brassica juncea seedlings assessed as plant growth inhibition at 150 g ai/ha measured 15 days after compound treatment under greenhouse conditions; assay type: functional; conditions: 360 h, read-out: GI
[34] = tested on: Setaria faberi; test: Post-emergence herbicidal activity against Setaria faberi (Giant Foxtail) seedlings assessed as plant growth inhibition at 75 g ai/ha measured 15 days after compound treatment under greenhouse conditions; assay type: functional; conditions: 360 h, read-out: GI
[35] = tested on: Setaria faberi; test: Post-emergence herbicidal activity against Setaria faberi (Giant Foxtail) seedlings assessed as plant growth inhibition at 37.5 g ai/ha measured 15 days after compound treatment under greenhouse conditions; assay type: functional; conditions: 360 h, read-out: GI
[36] = tested on: Setaria faberi; test: Post-emergence herbicidal activity against Setaria faberi (Giant Foxtail) seedlings assessed as plant growth inhibition at 150 g ai/ha measured 15 days after compound treatment under greenhouse conditions; assay type: functional; conditions: 360 h, read-out: GI
[37] = tested on: Digitaria sanguinalis; test: Post-emergence herbicidal activity against Digitaria sanguinalis (hairy crabgrass) seedlings assessed as plant growth inhibition at 75 g ai/ha measured 15 days after compound treatment under greenhouse conditions; assay type: functional; conditions: 360 h, read-out: GI
[38] = tested on: Digitaria sanguinalis; test: Post-emergence herbicidal activity against Digitaria sanguinalis (hairy crabgrass) seedlings assessed as plant growth inhibition at 37.5 g ai/ha measured 15 days after compound treatment under greenhouse conditions; assay type: functional; conditions: 360 h, read-out: GI
[39] = tested on: Digitaria sanguinalis; test: Post-emergence herbicidal activity against Digitaria sanguinalis (hairy crabgrass) seedlings assessed as plant growth inhibition at 150 g ai/ha measured 15 days after compound treatment under greenhouse conditions; assay type: functional; conditions: 360 h, read-out: GI
[40] = tested on: Echinochloa crus-galli; test: Post emergence herbicidal activity against Echinochloa crus-galli (barnyard grass) seedlings assessed as plant growth inhibition at 75 g ai/ha measured 15 days after compound treatment under greenhouse conditions; assay type: functional; conditions: 360 h, read-out: GI
[41] = tested on: Echinochloa crus-galli; test: Post emergence herbicidal activity against Echinochloa crus-galli (barnyard grass) seedlings assessed as plant growth inhibition at 37.5 g ai/ha measured 15 days after compound treatment under greenhouse conditions; assay type: functional; conditions: 360 h, read-out: GI
[42] = tested on: Echinochloa crus-galli; test: Post emergence herbicidal activity against Echinochloa crus-galli (barnyard grass) seedlings assessed as plant growth inhibition at 150 g ai/ha measured 15 days after compound treatment under greenhouse conditions; assay type: functional; conditions: 360 h, read-out: GI
[43] = biological target: T1, Protoporphyrinogen oxidase, chloroplastic (Nicotiana tabacum, UniProt O24163); test: Inhibition of Nicotiana tabacum (tobacco) recombinant PPO assessed as protoporphyrin IX formation at room temperature by fluorimetric assay
T1 sequence (O24163 whole entry): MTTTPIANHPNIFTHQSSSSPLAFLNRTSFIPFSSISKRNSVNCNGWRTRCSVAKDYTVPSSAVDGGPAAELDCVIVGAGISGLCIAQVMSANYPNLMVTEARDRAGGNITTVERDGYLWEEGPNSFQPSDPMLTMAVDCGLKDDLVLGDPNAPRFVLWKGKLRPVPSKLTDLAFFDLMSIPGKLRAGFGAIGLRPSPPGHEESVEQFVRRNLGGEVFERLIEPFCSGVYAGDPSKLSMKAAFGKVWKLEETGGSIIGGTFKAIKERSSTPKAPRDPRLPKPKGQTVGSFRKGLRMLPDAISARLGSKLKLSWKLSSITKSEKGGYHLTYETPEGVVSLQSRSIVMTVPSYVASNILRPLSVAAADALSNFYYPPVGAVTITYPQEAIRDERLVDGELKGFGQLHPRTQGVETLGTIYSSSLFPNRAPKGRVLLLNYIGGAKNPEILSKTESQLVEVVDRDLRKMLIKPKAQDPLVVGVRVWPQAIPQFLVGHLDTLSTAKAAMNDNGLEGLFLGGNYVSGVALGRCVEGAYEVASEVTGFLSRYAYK

CCOC(=O)C(C)Sc1nc2cc(-n3nc(C)n(C(F)F)c3=O)c(F)cc2s1 (stereo not drawn)
inhibition at 720 h [1]: 80%
inhibition at 720 h [2]: 100%
inhibition at 720 h [3]: 30%
inhibition at 720 h [4]: 70%
inhibition at 720 h [5]: 0%
inhibition at 720 h [6]: 50%
inhibition at 720 h [7]: 0%
inhibition of growth at 75 g/ha [8]: 60%
inhibition of growth at 37.5 g/ha [9]: 60%
inhibition of growth at 75 g/ha [10]: 100%
inhibition of growth at 75 g/ha [11]: 100%
inhibition of growth at 75 g/ha [12]: 100%
inhibition of growth at 75 g/ha [13]: 100%
inhibition of growth at 75 g/ha [14]: 100%
inhibition of growth at 75 g/ha [15]: 100%
inhibition of growth at 75 g/ha [16]: 100%
inhibition of growth at 75 g/ha [17]: > 90%
inhibition of growth at 75 g/ha [18]: > 90%
inhibition of growth at 75 g/ha [19]: > 90%
inhibition of growth at 75 g/ha [20]: > 90%
inhibition of growth at 75 g/ha [21]: > 90%
inhibition of growth at 75 g/ha [22]: > 90%
inhibition of growth at 75 g/ha [23]: > 90%
inhibition of growth at 75 g/ha [24]: 100%
inhibition of growth at 75 g/ha [25]: 100%
inhibition of growth at 75 g/ha [26]: 100%
inhibition of growth at 150 g/ha [27]: ≥ 90%
inhibition of growth at 75 g/ha [28]: 80%
inhibition of growth at 37.5 g/ha [29]: 80%
inhibition of growth at 150 g/ha [30]: ≥ 90%
inhibition of growth at 75 g/ha [31]: ≥ 90%
inhibition of growth at 37.5 g/ha [32]: ≥ 90%
inhibition of growth at 150 g/ha [33]: ≥ 90%
inhibition of growth at 75 g/ha [34]: ≥ 90%
inhibition of growth at 37.5 g/ha [35]: ≥ 90%
inhibition of growth at 150 g/ha [36]: ≥ 90%
inhibition of growth at 75 g/ha [37]: 80%
inhibition of growth at 37.5 g/ha [38]: 80%
inhibition of growth at 150 g/ha [39]: ≥ 90%
inhibition of growth at 75 g/ha [40]: 80%
inhibition of growth at 37.5 g/ha [41]: 80%
inhibition of growth at 150 g/ha [42]: ≥ 90%
Ki [43]: 240 nM
